The results in this text go back to ChEMBL document CHEMBL1121731, “Synthesis and neuroleptic activity of benzamides. Cis-N-(1-benzyl-2-methylpyrrolidin-3-yl)-5-chloro-2-methoxy-4-(methylamino)benzamide and related compounds” (1981).

For orientation: ED50 means the midpoint of the dose-response relation.

A value given as a limit tells only on which side of the number the result lay.

Common to all, as to type: functional
The subject of experiment [1] is Rattus norvegicus. Put plainly: Subcutaneous dose to inhibit apomorphine-induced stereotyped behavior in 50% of rats. A digest of the protocol: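 Test drugs given subcutaneously to rats; 30 min later apomorphine 1.25 mg/kg i.v. Inhibition scored positive unless both gnawing and licking were seen during 20 min after apomorphine. ED50 estimated by Litchfield–Wilcoxon or graphical method, 6–12 rats per dose.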

The nature of experiment [2]: Ratio of ED50 for inhibition of catalepsy induction to stereotypy induction.
The species named for experiment [3] is Rattus norvegicus. The experiment in a line: The inhibitory effect on the continuous avoidance was expressed as the dose to increase the number of electroshocks by 60% of the rats. A digest of the protocol:
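Modified Sidman continuous avoidance schedule in rats; shock-shock interval 5 s, response-shock interval 25 s; only rats receiving fewer than 19 shocks/h used. Drugs given subcutaneously; effect expressed as dose raising electroshocks by 60 (1 shock/min) between 1 and 2 h post-dose.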

Experiment [4] is filed under the species Rattus norvegicus. Put plainly: Effective dose to induce catalepsy in 50% of the rats.
The species entered for experiment [5] is Rattus norvegicus. Put plainly: Effective dose to induce catalepsy in 50% of the rats (95% confidence limits included in parentheses).
Setting [6] is: Rattus norvegicus, sc, read-out: ED50.

Take `COc1cc(N(C)C(C)=O)c(Cl)cc1C(=O)NC1CCN(Cc2ccccc2)C1` (configuration not stated): in experiment [1] (setting [6]), the ED50 is > 30 mg/kg.

As to `COc1cc(N2CCCC2)c(Cl)cc1C(=O)NC1CCN(Cc2ccccc2)C1` (configuration not stated), the ED50 in experiment [1] (setting [6]) stood at 0.6 mg/kg.

Take `CNc1cc(OC)c(C(=O)NC2CCN(Cc3ccccc3)C2)cc1Cl` (configuration not stated): the Ratio in experiment [2] was 100. Also, the ED50 in experiment [3] is 0.008 mg/kg; in experiment [4] it was 1.6 mg/kg; in experiment [1] (setting [6]), 0.016 mg/kg.

As to `COc1cc(N(C)C)c(Cl)cc1C(=O)NCCN(C)Cc1ccccc1`, the ED50 in experiment [1] (setting [6]) is 0.54 mg/kg.

Turning to `COc1cc(N)c(Cl)cc1C(=O)NCCN(Cc1ccc(Cl)cc1)C(C)C`, the ED50 in experiment [1] (setting [6]) was 3 mg/kg.

Turning to `CCN(CCNC(=O)c1cc(Cl)c(N)cc1OC)Cc1ccc(F)cc1`, the ED50 in experiment [1] (setting [6]) was determined as 0.2 mg/kg.

`CCN1CCC(NC(=O)c2cc(Cl)c(NC)cc2OC)C1` (configuration not stated): the ED50 in experiment [1] (setting [6]) stood at 10 mg/kg.

In the case of `CNc1cc(OC)c(C(=O)NC2CCN(Cc3ccccc3)C2C)cc1Cl` (cis isomer) [NEMONAPRIDE], the ED50 was determined as 0.5 mg/kg in experiment [5], 0.0034 mg/kg in experiment [3] and 0.0076 mg/kg in experiment [1].

As to `COc1cc(N)c(Cl)cc1C(=O)NCCN(C)CC1CCCCC1`, the ED50 in experiment [1] (setting [6]) is 3 mg/kg.

As to `COc1cc(N(C)C(=O)C(F)(F)F)c(Cl)cc1C(=O)NC1CCN(Cc2ccccc2)C1` (configuration not stated), in experiment [1] (setting [6]), the ED50 turned out to be 0.3 mg/kg.

`COc1cc(N)c(Cl)cc1C(=O)NCCN(C)Cc1ccccc1C`: in experiment [1] (setting [6]), the ED50 is 2 mg/kg.

`CCN(CCNC(=O)c1cc(Cl)c(N)cc1OC)Cc1ccc(OC)cc1`: the ED50 in experiment [1] (setting [6]) worked out at 0.2 mg/kg.

As for `COc1cc(NC(C)=O)c(Cl)cc1C(=O)NC1CCN(Cc2ccccc2)C1` (configuration not stated), the ED50 in experiment [1] (setting [6]) amounted to 1.8 mg/kg.

Take `COc1cc(N(C)C)c(Cl)cc1C(=O)NC1CCN(C2CCCCC2)C1` (configuration not stated): in experiment [1] (setting [6]), the ED50 is 1 mg/kg.

For the compound `COc1cc(NC=O)c(Cl)cc1C(=O)NC1CCN(Cc2ccccc2)C1` (configuration not stated), the ED50 in experiment [1] (setting [6]) is 0.6 mg/kg.

As for `CCN(CCNC(=O)c1cc(Cl)c(N)cc1OC)Cc1ccc(Cl)cc1Cl`, the ED50 in experiment [1] (setting [6]) came to 10 mg/kg.

Turning to `CCNc1cc(OC)c(C(=O)NC2CCN(Cc3ccccc3)C2)cc1Cl` (configuration not stated), the 50% effective dose (ED50) in experiment [1] (setting [6]) was 0.1 mg/kg.

In turn, `CNc1cc(OC)c(C(=O)NC2CCN(Cc3ccccc3)C2C)cc1Cl` (trans isomer) [NEMONAPRIDE] registered an ED50 in experiment [1] of 0.057 mg/kg.

As to `COc1cc(N)c(Cl)cc1C(=O)NC1CCN(C2CCCCC2)C1` (configuration not stated), the ED50 in experiment [1] (setting [6]) came out at 1.8 mg/kg.

With `CCN(CCNC(=O)c1cc(Cl)c(N)cc1OC)Cc1ccco1`, the ED50 in experiment [1] (setting [6]) came to 3 mg/kg.

Turning to `COc1ccc(S(C)(=O)=O)cc1C(=O)NCCN(C)Cc1ccccc1`, in experiment [1] (setting [6]), the 50% effective dose (ED50) was 3 mg/kg.

On to `CCN1CCCC1CNC(=O)c1cc(Cl)c(N)cc1OC` (configuration not stated), for which the ED50 in experiment [1] (setting [6]) was > 30 mg/kg.

As to `COc1cc(N(C)C)c(Cl)cc1C(=O)NCC1CCCN1C1CCCCC1.O=C(O)C(=O)O` (configuration not stated), the ED50 in experiment [1] (setting [6]) is > 30 mg/kg.

With `CCN1CCCC1CNC(=O)c1cc(S(=O)(=O)CC)ccc1OC` (configuration not stated) [SULTOPRIDE], in experiment [1] (setting [6]), the ED50 turned out to be 18 mg/kg.

Consider `COc1cc(N)c(Cl)cc1C(=O)NCCN(Cc1ccccc1)C(C)(C)C`, for which, in experiment [1] (setting [6]), the ED50 is > 30 mg/kg.

Regarding `CCN(CCNC(=O)c1cc(Cl)c(N)cc1OC)Cc1ccccc1OC`, the ED50 in experiment [1] (setting [6]) was determined as 10 mg/kg.

Turning to `COc1cc(N(C)C)c(Cl)cc1C(=O)NC1CCN(Cc2ccccc2)C1` (configuration not stated), the ED50 in experiment [1] (setting [6]) is 0.12 mg/kg.

`CCN(CCNC(=O)c1cc(Cl)c(N)cc1OC)Cc1ccccc1`: the ED50 in experiment [1] (setting [6]) worked out at 0.31 mg/kg.

For the compound `CNc1cc(OC)c(C(=O)NC2CCN(Cc3ccccc3)C2C)cc1Cl` (cis isomer), the Ratio in experiment [2] is 66.

For the compound `CCN(CCNC(=O)c1cc(Cl)c(N)cc1OC)Cc1cccc(Cl)c1`, the ED50 in experiment [1] (setting [6]) worked out at 0.58 mg/kg.

As to `CCN1C(CNC(=O)c2cc(Cl)c(NC)cc2OC)CCC1c1ccccc1` (configuration not stated), in experiment [1] (setting [6]), the ED50 was > 30 mg/kg.

Regarding `COc1ccc(Cl)cc1C(=O)NCCN(C)Cc1ccccc1.Cl`, in experiment [1] (setting [6]), the ED50 is 3 mg/kg.

For `CCCCN(CCNC(=O)c1cc(Cl)c(N)cc1OC)Cc1ccc(Cl)cc1`, in experiment [1] (setting [6]), the ED50 came to 20 mg/kg.

For `COc1cc(N)c(Cl)cc1C(=O)NCCN(C)Cc1ccccc1`, the ED50 in experiment [1] (setting [6]) came out at 0.38 mg/kg.

Regarding `CNc1cc(OC)c(C(=O)NCC2CCC(C)N2Cc2ccccc2)cc1Cl.Cl` (configuration not stated), the Ratio in experiment [2] was 39. The ED50 in experiment [3] was determined as 0.11 mg/kg; in experiment [4], 13.5 mg/kg; in experiment [1] (setting [6]), 0.35 mg/kg.

Regarding `COc1cc(N)c(Cl)cc1C(=O)NCC1CCCN1Cc1ccccc1` (configuration not stated), the ED50 in experiment [1] (setting [6]) came to 1.1 mg/kg.

Take `O=C(CCCN1CCC(O)(c2ccc(Cl)cc2)CC1)c1ccc(F)cc1` [HALOPERIDOL]: in experiment [2], the Ratio amounted to 11. The ED50 amounted to 0.021 mg/kg in experiment [3], 1 mg/kg in experiment [4] and 0.095 mg/kg in experiment [1] (setting [6]).

Consider `CCN(CCNC(=O)c1cc(Cl)c(N)cc1OC)Cc1ccccn1`, for which the ED50 in experiment [1] (setting [6]) was found to be 30 mg/kg.

Turning to `CNc1cc(OC)c(C(=O)NCCN(C)Cc2ccccc2)cc1Cl.Cl`, the Ratio in experiment [2] worked out at 79. For the same compound, the ED50 in experiment [3] was 0.041 mg/kg; in experiment [4], 16.5 mg/kg; in experiment [1] (setting [6]) it was 0.21 mg/kg.

Consider `COc1ccc(OC)c(C(=O)NCCN(C)Cc2ccccc2)c1.Cl`, for which, in experiment [1] (setting [6]), the ED50 is 3 mg/kg.

Take `COc1ccc(S(N)(=O)=O)cc1C(=O)NCCN(C)Cc1ccccc1`: in experiment [1] (setting [6]), the ED50 was > 30 mg/kg.

Regarding `CCNCCNC(=O)c1cc(Cl)c(N)cc1OC` [MONODEETHYLATED-MCP], the ED50 in experiment [1] (setting [6]) is > 30 mg/kg.

In the case of `CCN(CCNC(=O)c1cc(Cl)c(N)cc1OC)Cc1cccc(OC)c1`, the 50% effective dose (ED50) in experiment [1] (setting [6]) was determined as 1 mg/kg.

`CNc1cc(OC)c(C(=O)NCC2CCCN2Cc2ccccc2)cc1Cl.Cl` (configuration not stated): the median effective dose (ED50) in experiment [1] (setting [6]) worked out at 0.94 mg/kg.

On to `COc1cc(N)c(Cl)cc1C(=O)NCCN(C)Cc1ccccc1C(F)(F)F`, for which, in experiment [1] (setting [6]), the ED50 was 30 mg/kg.

As to `COc1cc(N)c(Cl)cc1C(=O)NCCN(Cc1ccccc1)Cc1ccccc1`, the ED50 in experiment [1] (setting [6]) is > 30 mg/kg.

Consider `CCNS(=O)(=O)c1ccc(OC)c(C(=O)NCCN(C)Cc2ccccc2)c1`, for which the 50% effective dose (ED50) in experiment [1] (setting [6]) was > 30 mg/kg.

For `CCN1CCCC1CNC(=O)c1cc(S(N)(=O)=O)ccc1OC` (configuration not stated) [SULPIRIDE], the ED50 in experiment [1] (setting [6]) was > 100 mg/kg.

With `COc1cc(N)c(Cl)cc1C(=O)NC1CCN(Cc2ccccc2)C1` (configuration not stated), the ED50 in experiment [1] (setting [6]) stood at 0.17 mg/kg.

Regarding `COc1cc(NCc2ccccc2)c(Cl)cc1C(=O)NC1CCN(Cc2ccccc2)C1` (configuration not stated), in experiment [1] (setting [6]), the ED50 is > 30 mg/kg.

In the case of `COc1cc(N)c(Cl)cc1C(=O)NCCN(C)C(C)c1ccccc1` (configuration not stated), the median effective dose (ED50) in experiment [1] (setting [6]) was 1 mg/kg.

Take `CCCNc1cc(OC)c(C(=O)NC2CCN(Cc3ccccc3)C2)cc1Cl` (configuration not stated): in experiment [1] (setting [6]), the ED50 was determined as 17 mg/kg.

Regarding `CCN(CC)CCNC(=O)c1cc(Cl)c(N)cc1OC` [METOCLOPRAMIDE], the Ratio in experiment [2] stood at 8.4. Also, the ED50 amounted to 2.6 mg/kg in experiment [3], 26 mg/kg in experiment [4] and 3.1 mg/kg in experiment [1] (setting [6]).

As for `CCN(CCNC(=O)c1cc(Cl)c(N)cc1OC)Cc1ccccc1Cl`, the ED50 in experiment [1] (setting [6]) was 10 mg/kg.

Regarding `CCCN(CCNC(=O)c1cc(Cl)c(N)cc1OC)Cc1ccc(Cl)cc1`, the median effective dose (ED50) in experiment [1] (setting [6]) is 3 mg/kg.

In the case of `CCC1c2ccccc2CN1CNC(=O)c1cc(Cl)c(N)cc1OC` (configuration not stated), in experiment [1] (setting [6]), the ED50 is 1 mg/kg.

Take `COc1cc(C(=O)NCCN(C)Cc2ccccc2)cc(OC)c1OC`: the ED50 in experiment [1] (setting [6]) is > 30 mg/kg.

For `CN(CCNC(=O)c1ccc(F)cc1)Cc1ccccc1.Cl`, the ED50 in experiment [1] (setting [6]) was > 30 mg/kg.

Consider `CCN(CCNC(=O)c1cc(Cl)c(N)cc1OC)Cc1ccc(Cl)cc1`, for which the median effective dose (ED50) in experiment [1] (setting [6]) was found to be 0.24 mg/kg.

As for `COc1cc(N)c(Cl)cc1C(=O)NCC1CCC(C)N1Cc1ccccc1` (configuration not stated), the ED50 in experiment [1] (setting [6]) was found to be 0.67 mg/kg.
